Bioassay records deposited in PubChem BioAssay by several laboratories.
Most compounds without a hit are left out; they make up all but 2.4% or so of the library.
PP5 inh: blocks human protein phosphatase 5 activity | P53041 | purified PP5c, OMFP substrate fluorescence | inhibition, % at 6.7 µM | 320,000 tested, 0.18% active | AID 1987;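 active = inhibition above the campaign's mean inhibition across all tested compounds plus 3 SD, cut at about 9.5% in these data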;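 also: 0% = DMSO only and 100% = 100 µM cantharidin control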
Target sequence (P53041 whole entry, looked up): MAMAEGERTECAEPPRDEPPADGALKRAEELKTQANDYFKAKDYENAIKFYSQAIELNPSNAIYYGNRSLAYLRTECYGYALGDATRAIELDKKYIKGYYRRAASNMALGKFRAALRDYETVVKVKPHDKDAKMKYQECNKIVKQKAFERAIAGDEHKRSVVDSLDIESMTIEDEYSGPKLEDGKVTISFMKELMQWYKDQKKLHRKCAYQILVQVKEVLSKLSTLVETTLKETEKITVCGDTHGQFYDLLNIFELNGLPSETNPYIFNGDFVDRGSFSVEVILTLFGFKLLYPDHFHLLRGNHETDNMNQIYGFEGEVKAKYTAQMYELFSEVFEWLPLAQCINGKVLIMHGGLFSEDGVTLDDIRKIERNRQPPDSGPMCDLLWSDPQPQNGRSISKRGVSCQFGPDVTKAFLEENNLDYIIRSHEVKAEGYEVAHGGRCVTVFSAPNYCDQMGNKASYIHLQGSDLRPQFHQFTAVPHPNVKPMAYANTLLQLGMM
GASC-1 inh: blocks human GASC-1 demethylase activity; inhibition, % at 2.35 µM; Q9H3R0; 330,000 tested, 0.069% active; GST-JMJD2C(1-420) H3K9me3 demethylation, DELFIA europium;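 active = more than half of a compound's replicate wells show inhibition beyond 50%, single wells judged on their own value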;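 also: signal counts dimethyl H3K9 product captured on neutravidin plate; 0% = median of DMSO wells and 100% = 0.3 times that DMSO median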
T cruzi inh: T. cruzi replication inhibition. inhibition, % (no concentration beside the values). T. cruzi beta-gal in NIH3T3, luminescence, 90 h. 300,000 tested, 1.4% active;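 active = mean inhibition across valid replicates above about 55%, limit read from the data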;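 also: signal also drops with host cell toxicity which is not excluded here; 0% = plate median of DMSO wells and 100% = zero luminescence signal; higher percent means less beta-gal luminescence so fewer parasites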
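Material: NIH/3T3 host cells with β-galactosidase reporter T. cruzi; Input: 5,000 host fibroblasts per well; Medium: DMEM, 2% fetal bovine serum; Compound: 50 nL DMSO compound solution per well; Schedule: 3 h host attachment, then at least 90 h co-culture; Detection: luminescent β-galactosidase signal after 60 min lysis.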
p-CIP stab down: compounds decreasing mouse p/CIP protein stability; decrease of EGFP signal, % at 10 µM; 290,000 tested, 0.01% active; F442A p/CIP-EGFP cells, EGFP fluorescence, 16 h;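 active = EGFP signal decrease of at least 30% at 10 µM or well 3 SD below plate mean, unless failing retest; inactive = the rest, including hits failing retest or dose response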
H9c2 protect: protects H9c2 cardiomyocytes from peroxide injury; H2O2 injury protection, ATPLite, 2 h; protection from H2O2 cell death, % at 20 µM; 360,000 tested, 0.63% active; AID 588492;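 active = compounds giving at least 50% protection of heart cells from peroxide-induced death in the single-dose screen, raw or plate-pattern-corrected value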;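 also: 0% = DMSO wells with peroxide and 100% = DMSO wells without peroxide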
CTSL1 counter: cathepsin L1 inhibition, PFM18AAP counter-screen; AID 1906; 300,000 tested, 0.49% active; inhibition, % at 5.96 µM; recombinant F. hepatica cathepsin L1, Z-Leu-Arg-MCA fluorescence;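 active = inhibition above the mean of all tested compounds plus 3 SD, set per screening campaign, cut at about 17% in these data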;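 also: 0% = plate median of test compound wells and 100% = 1 µM Z-Phe-Ala-diazomethylketone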
An asterisk follows results filed as active; x = not tested or not shown.

SMILES | PP5 inh | GASC-1 inh | T cruzi inh | p-CIP stab down | H9c2 protect | CTSL1 counter
COc1ccc(OC)c(NC(=O)COC(=O)c2c3c(nc4ccccc24)CCCC3)c1 | 8 | 2 | 26 | 0 | 56* | -21
CCNC(=S)N(CCc1c(C)[nH]c2ccc(F)cc12)Cc1cccnc1 | -1 | 3 | 39 | -21 | 1 | -4
Cc1nnc(N/N=C/c2ccc(-c3ccccc3F)o2)n1N | 2 | 7 | 1 | -11 | -4 | 5
COc1ccccc1N(C(=O)c1ccncc1)c1nc(-c2ccc([N+](=O)[O-])cc2)cs1 | 3 | 4 | 62* | 0 | 15 | 2
O=C(COC(=O)CNC(=O)C1CCCCC1)Nc1ccc(Cl)cn1 | 1 | 8 | -17 | x | -1 | 29*
C[n+]1ccccc1/C=C1\Sc2ccccc2N1CCO | -5 | -7 | 10 | -22 | -6 | 1
CC#CC[N+](C)(C)CCCCCCCCCCCC | 3 | -5 | 73* | -28 | -23 | 0
COc1ccc(C(=O)Cn2nc(CNc3ccc(Br)cc3)[n+]3c2CCCCC3)cc1 | 2 | -5 | 59* | -2 | -3 | -2
C=CCn1c(N)c(-c2nc3ccccc3n2C)sc1=S | 0 | 50* | 5 | 1 | 0 | 0
CC(OC(=O)Cc1c[nH]c2ccccc12)C(=O)NC1(C#N)CCCCC1 (stereo not drawn) | -1 | -1 | 6 | -1 | 4 | -2
O=C(NCCN1CCOCC1)/C(=C/c1ccccc1)NC(=O)c1ccccc1 | -4 | -3 | -5 | -10 | 1 | 0
CCN(C[C@H]1N[C@@](Cc2ccccc2)(C(=O)OC)[C@H]2C(=O)N(C)C(=O)[C@@H]12)S(=O)(=O)c1ccc(-c2ccccc2)cc1 | x | x | x | x | 14 | x
C/C(=N\OC(=O)Nc1ccccc1)c1cnn(-c2cc(C(F)(F)F)cc(C)n2)c1C | 0 | 1 | -17 | 1 | 1 | -1
CN1CCN(C2Cc3ccccc3Sc3ccc(Cl)cc32)CC1 (stereo not drawn) | 3 | 10 | x | x | 0 | -2
O=c1[nH]c(SCc2ccccc2F)nc2ccccc12 | 1 | 42 | 18 | 2 | 27 | 3
O=C(Nc1cc(C(F)(F)F)ccc1-n1cncn1)c1ccc(-c2ccccc2)cc1 | 2 | 7 | 74* | 1 | -8 | 2
CC(C)(C)c1ccc(OCCON2C(=O)CCC2=O)c(Cl)c1 | 0 | 11 | -12 | -12 | -8 | 0
CCCCCCCCCCOC(=O)Cn1c(COc2ccccc2)[n+](C)c2ccccc21 | 5 | -3 | 73* | -23 | -20 | 3
Cc1ccccc1C(C)NC(=O)COC(=O)Cn1cc(C(F)(F)F)ccc1=O (stereo not drawn) | -2 | x | x | x | -6 | x
CCOc1ccc(C(=O)NNC(=O)CCNC(=O)c2ccc(Br)cc2)cc1OC | 1 | 8 | x | x | 6 | x
Cc1ccc(CC(=O)Nc2nnc(-c3ccc(F)cc3)o2)c(C)c1 | 2 | 3 | -3 | 5 | 25 | 0
Cc1cc2ccccc2n1CCNC(=O)C(C)Oc1ccccc1 (stereo not drawn) | -1 | 7 | 63* | 5 | 14 | -2
CC(C)(CN1CCN(Cc2ccccc2)CC1)NS(=O)(=O)c1ccccc1 | 4 | -19 | 37 | -4 | -12 | 3
CC(C)(C)NC(=O)CSc1nc2ccc(Nc3nc(N4CCOCC4)nc(N4CCOCC4)n3)cc2s1 | 4 | 6 | 58* | -8 | 91* | 0
Cc1cc(C(=O)N2CCC2(C)C(=O)NS(=O)(=O)c2ccc(Cl)cc2)nn1C (stereo not drawn) | x | x | x | x | -9 | x
SMILES | PP5 inh | GASC-1 inh | T cruzi inh | p-CIP stab down | H9c2 protect | CTSL1 counter
CCOC(=O)C1CCN(Cc2ccc(O)c3ncccc23)CC1 | 1 | 11 | 55* | -27 | 18 | 3
CCN(CC)S(=O)(=O)c1cccc(C(=O)/C=C2/N(C)c3ccccc3C2(C)C)c1 | 1 | -2 | 57* | -8 | -4 | 1
O=C(CN1CC[n+]2c(-c3ccccc3)csc21)c1ccc(Br)cc1 | 3 | 7 | 30 | -48 | -6 | -1
COc1ccc(OC)c(C(=O)COC(=O)CNC(=O)C2CCCCC2)c1 | 2 | 6 | 1 | -11 | 8 | 33*
CC1CC(C)CN(S(=O)(=O)c2ccc(NC(=S)NC(=O)c3ccccc3)cc2)C1 (stereo not drawn) | 2 | 7 | 1 | -24 | -3 | 19*
CCOc1ccc(C(=O)c2ccc([N+](=O)[O-])cc2Cl)cc1 | 2 | -18 | 60* | -6 | -6 | 7
CC(=O)c1ccc(S(=O)(=O)NCCC(=O)OCC(=O)N2CCCC2=O)cc1 | -1 | -4 | -15 | x | -2 | -7
NC(N)=N/N=C/c1ccc(Cl)c(Cl)c1 | 0 | 2 | 53 | 3 | 0 | -1
CCC(C)NC(=O)C1CCN(S(=O)(=O)c2cc([N+](=O)[O-])ccc2Cl)CC1 (stereo not drawn) | 1 | 19 | -7 | -17 | -8 | 2
CCOc1ccc(NS(=O)(=O)c2cc(C(=O)N3CCN(c4ccccc4O)CC3)ccc2Cl)cc1 | x | x | x | x | -1 | x
CC(C)C(=O)N1CCC1(C)C(=O)Nc1cccc(Oc2ccccc2)c1 (stereo not drawn) | x | x | x | x | -3 | x
O=C1C(Cl)=C(N2CCC(C(=O)O)CC2)C(=O)c2ccccc21 | 3 | 6 | -11 | 0 | -10 | 7
Cc1c(C#N)c(NC(=O)CCl)n(Cc2cccs2)c1C | 0 | 21 | 61* | -22 | -11 | 51*
CC(C)=CCC1=C(OCC(=O)O)C(=O)c2ccccc2C1=O | 5 | -13 | -1 | -11 | -14 | 45*
COc1ccc(CNCCC(c2ccccc2)c2ccc3c(c2)OCO3)cc1 (stereo not drawn) | 2 | -7 | 59* | -6 | -14 | -3
CC(=O)CSc1nc2c(c(=O)[nH]c(=O)n2C)n1Cc1cccc(Br)c1 | 1 | 17 | -8 | -5 | 12 | 35*
N=c1c(-c2nc3ccccc3[nH]2)cc(C(=O)c2cccs2)nn1-c1ccccc1 | -3 | 6 | 72* | -24 | -12 | 4
COc1cc(NC(=O)c2cc([N+](=O)[O-])ccc2NC(=O)CN2CCN(c3ccccn3)CC2)cc(OC)c1 | 3 | 4 | 21 | 10 | 55* | -6
COc1cc2nc(NCCCN3CCN(C)CC3)n3nc(-c4ccccc4)nc3c2cc1OC | 2 | -2 | 62* | -41 | 30 | 2
Cc1ccc(NC(=O)c2ccc(C)cc2)cc1 | 1 | 2 | -16 | x | -26 | 4
COc1ccc(C2=NNC(=Nc3cc(S(=O)(=O)N(C)C)ccc3C)SC2)c(OC)c1 | 0 | -14 | 72* | -12 | -12 | 3
c1cncc(-c2nc(NCc3ccc4c(c3)OCO4)c3ccccc3n2)c1 | 3 | 19 | 69* | -5 | 14 | 4
